{"data": "Assay results from different studies", "sample": "PAMPA", "note": "Each line is one published result; the experiments were not run side by side."}
{"Structure (SMILES)": "CCCCOC(=O)c1ccc(O)cc1", "concentration": "5 µM", "pH": "pH 7.4", "Papp [×10⁻⁶ cm/s]": 5.68}
{"Structure (SMILES)": "Cc1[nH]c(C)c(S(=O)(=O)Nc2ccc(C(F)(F)F)c(Cl)c2)c1C(=O)N(C)C", "Papp [×10⁻⁶ cm/s]": 11}
{"Structure (SMILES)": "Cc1c(S(=O)(=O)N2CCC(C)CC2)cc(C(=O)NCc2cccnc2N2CCCC2)n1C", "Papp [×10⁻⁶ cm/s]": 32.8}
{"Structure (SMILES)": "CCOC(=O)c1ccc(O)cc1", "concentration": "5 µM", "pH": "pH 7.4", "Papp [×10⁻⁶ cm/s]": 4.72}
{"Structure (SMILES)": "Cc1c(S(=O)(=O)N2CCc3c(cnn3C)C2)cc(C(=O)NCc2cccnc2N2CCCC2)n1C", "Papp [×10⁻⁶ cm/s]": 25}
{"Structure (SMILES)": "Cc1[nH]c(C)c(S(=O)(=O)Nc2ccc(C(F)(F)F)c(Cl)c2Cl)c1C(=O)N1CCC(F)(F)C1", "Papp [×10⁻⁶ cm/s]": 0.18}
{"Structure (SMILES)": "C=C(CC(=O)OC)C(=O)OCc1oc(=O)oc1C", "concentration": "10 µM", "time": "4 h", "Papp [×10⁻⁶ cm/s]": "~15"}
{"Structure (SMILES)": "Cc1c(S(=O)(=O)N2CCc3n[nH]cc3C2)cc(C(=O)NCc2c(F)ccc3cnn(C)c23)n1C", "Papp [×10⁻⁶ cm/s]": 11}
{"Structure (SMILES)": "C=C(CC(=O)OCc1oc(=O)oc1C)C(=O)OC", "concentration": "10 µM", "time": "4 h", "Papp [×10⁻⁶ cm/s]": "~15"}
{"Structure (SMILES)": "Cc1c(S(=O)(=O)N2CCn3cncc3C2)cc(C(=O)NCc2c(F)ccnc2N2CCCC2)n1C", "Papp [×10⁻⁶ cm/s]": 19.1}
{"Structure (SMILES)": "C=C(CC(=O)OC)C(=O)OCOC(=O)C(C)(C)C", "concentration": "10 µM", "time": "4 h", "pH": "pH 7.4", "Papp [×10⁻⁶ cm/s]": "> 10"}
{"Structure (SMILES)": "Cc1c(S(=O)(=O)N2CCn3nccc3C2)cc(C(=O)NCc2cccnc2N2CCCC2)n1C", "Papp [×10⁻⁶ cm/s]": 27.9}
{"Structure (SMILES)": "C=C(CC(=O)OC)C(=O)OCOC(=O)OC(C)C", "concentration": "10 µM", "time": "4 h", "pH": "pH 7.4", "Papp [×10⁻⁶ cm/s]": "> 10"}
{"Structure (SMILES)": "O=C(OCc1ccccc1)c1ccc(O)cc1", "concentration": "5 µM", "pH": "pH 7.4", "Papp [×10⁻⁶ cm/s]": 3.79}
{"Structure (SMILES)": "C=C(CC(=O)OCc1oc(=O)oc1C)C(=O)OCc1oc(=O)oc1C", "concentration": "10 µM", "time": "4 h", "Papp [×10⁻⁶ cm/s]": "~15"}
{"Structure (SMILES)": "CCCCCCCCOC(=O)c1ccc(O)cc1", "concentration": "5 µM", "pH": "pH 7.4", "Papp [×10⁻⁶ cm/s]": 0.73}
